Results published in ChEMBL document CHEMBL1152603, “Comparative molecular field analysis and synthetic validation of a hydroxyamide-propofol binding and functional block of neuronal voltage-dependent sodium channels” (Bioorg Med Chem, 2009).
Activity calls are given as the source filed them. No cut-off for these calls is given here.

Assays:
Rattus norvegicus [1] = organism: Rattus norvegicus; assay: Displacement of [3H]-BTX-B from neuronal voltage-gated sodium channel binding site 2 in rat hippocampal neurons at 40 uM; assay type: tissue-based; conditions: Hippocampus
Summary of the method: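 Inhibition of specifically bound [3H]-BTX-B measured at a single concentration of 40 μM, run in duplicate, and expressed as percent inhibition.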

Rattus norvegicus [2] = organism: Rattus norvegicus; assay: Inhibition of voltage-gated sodium channel in rat hippocampal neurons assessed as blocked of sodium current elicited at -10 mV for […] from holding potential -90 mV at 50 uM measured after washout by patch clamp method; assay type: tissue-based; conditions: Hippocampus
Summary of the method: (§1)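 Hippocampi from E18 rat embryos were trypsin-dissociated and plated on poly-L-lysine coverslips, then kept over a glial monolayer in serum-free MEM with N2 for up to 4 weeks. Whole-cell patch clamp was used. Bath (mM): NaCl 30, choline Cl 110, TEA-Cl 30, CdCl2 0.1, pH 7.3. Cells were held at −90 mV for 5 min first. Tonic current block was measured at 50 μM (n=5–7), followed by washout.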

[3] = Displacement of [3H]-BTX-B from neuronal voltage-gated sodium channel binding site 2 in rat hippocampal neurons; assay type: tissue-based, Hippocampus
Rattus norvegicus [4] = organism: Rattus norvegicus; assay: Inhibition of voltage-gated sodium channel in rat hippocampal neurons assessed as blocked of sodium current elicited at -10 mV for […] from holding potential -90 mV at 50 uM by patch clamp method; assay type: tissue-based; set-up: scale not given: the % may be the effect or the level left; conditions: Hippocampus; summary of the method: as §1

SMILES | Activity (Rattus norvegicus [1]) [%] | Activity (Rattus norvegicus [2]) | IC50 [3] [µM] | Activity (Rattus norvegicus [4]) [%]
CC(C)c1cc(CCCCCCC(O)(C(N)=O)C(F)(F)F)cc(C(C)C)c1O (stereo unspecified) | 71.4 | inactive | 5.7 | 
CC(C)c1cc(C(O)(C(N)=O)C(F)(F)F)cc(C(C)C)c1O (stereo unspecified) | 24.5 |  |  | 
CC(C)c1cc(C2(C(F)(F)F)NC(=O)NC2=O)cc(C(C)C)c1O (stereo unspecified) | 55.1 |  |  | 
CC(C)c1cc(CCCCC(O)(C(N)=O)C(F)(F)F)cc(C(C)C)c1O (stereo unspecified) | 67.1 | inactive | 22 | 59
CC(C)c1cccc(C(C)C)c1O | 16.6 |  |  | 
NC(=O)C(O)(c1ccccc1)C(F)(F)F (stereo unspecified) | 6.8 |  |  | 
